# Experimental data published in ChEMBL document CHEMBL1123392 (J Med Chem, 1986).
# Calls of active or inactive are those of the source. No cut-off for these calls is given here.
# Assays:
# [1] = biological target: D(2) dopamine receptor (Rattus norvegicus, UniProt P61169); experiment: Compound was for its ability to displace [3H]haloperidol binding to rat striatal Dopamine receptor D2
# Procedure, shortened: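 Rat striatal membranes at about 20 mg/mL final tissue concentration. [3H]haloperidol 2 nM, incubated 10 min. Nonspecific binding defined with (+)-butaclamol 1.0 μM.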
# [2] = system: Rattus norvegicus; experiment: Dopaminergic activity in rats rendered hypokinetic by the bilateral injection of 6-hydroxydopamine (6-OHDA) into the anterolateral hypothalamus at dose of 10 mg/kg sc; type: functional; details: route subcutaneous
# [3] = system: Rattus norvegicus; experiment: Dopaminergic activity in rats rendered hypokinetic by the bilateral injection of 6-hydroxydopamine (6-OHDA) into the anterolateral hypothalamus at dose of 5 mg/kg sc; type: functional; details: route subcutaneous
# [4] = species on record: Rattus norvegicus; experiment: Ability to induce contralateral rotational behavior in rats with a unilateral 6-OHDA-induced lesion of the nigrostriatal dopamine (DA) pathway.; type: functional
# Procedure, shortened: (§1)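 Male Sprague–Dawley rats given unilateral 6-OHDA (8 μg in 3 μL, with ascorbic acid) into the left medial forebrain bundle under pentobarbital anesthesia. Rats were selected 3–4 weeks later for turning 8–10/min after apomorphine 0.25 mg/kg sc. Groups of 4–8 were dosed sc (in water or Tween 80 suspension) and recorded in automatic rotometers until turning stopped. Outputs: total contralateral turns and peak rotations/min.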
# [5] = system: Rattus norvegicus; experiment: Effective dose which lowered the serum prolactin levels after ip administration in rats; type: functional
# Procedure, shortened: (§2)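 Sprague–Dawley rats given α-methyltyrosine 200 mg/kg ip 1 h before compound. Decapitated 30 min after ip or 60 min after oral dosing. Serum prolactin measured by double-antibody RIA. ED50 = dose lowering prolactin to 50% of the α-methyltyrosine-treated control, from one dose–response curve of at least seven doses with 7–9 rats per dose.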
# [6] = system: Rattus norvegicus; experiment: Effective dose which lowered the serum prolactin levels after po administration in rats; type: functional; procedure, shortened: as §2
# [7] = biological target: T1, Adrenergic receptor alpha-1 (Rattus norvegicus, UniProt P15823+P23944+P43140); experiment: Ability to displace [3H]WB-4101 from rat brain alpha-1 adrenergic receptor
# T1 sequence (P15823 whole entry): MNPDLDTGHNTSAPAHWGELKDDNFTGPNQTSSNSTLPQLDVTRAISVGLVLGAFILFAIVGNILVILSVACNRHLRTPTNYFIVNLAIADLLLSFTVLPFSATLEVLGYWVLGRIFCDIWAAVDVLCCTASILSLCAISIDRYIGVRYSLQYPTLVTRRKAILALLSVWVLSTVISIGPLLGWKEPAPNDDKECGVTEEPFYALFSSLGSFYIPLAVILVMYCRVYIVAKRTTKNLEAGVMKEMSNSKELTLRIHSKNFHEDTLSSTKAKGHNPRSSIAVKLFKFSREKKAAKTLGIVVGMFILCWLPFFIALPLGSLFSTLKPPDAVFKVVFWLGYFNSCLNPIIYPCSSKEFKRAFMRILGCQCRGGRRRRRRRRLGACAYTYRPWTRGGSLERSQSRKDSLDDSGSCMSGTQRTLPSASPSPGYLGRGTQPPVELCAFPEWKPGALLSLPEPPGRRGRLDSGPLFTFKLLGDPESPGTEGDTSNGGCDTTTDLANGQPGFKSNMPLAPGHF
# T1 sequence (P23944 whole entry): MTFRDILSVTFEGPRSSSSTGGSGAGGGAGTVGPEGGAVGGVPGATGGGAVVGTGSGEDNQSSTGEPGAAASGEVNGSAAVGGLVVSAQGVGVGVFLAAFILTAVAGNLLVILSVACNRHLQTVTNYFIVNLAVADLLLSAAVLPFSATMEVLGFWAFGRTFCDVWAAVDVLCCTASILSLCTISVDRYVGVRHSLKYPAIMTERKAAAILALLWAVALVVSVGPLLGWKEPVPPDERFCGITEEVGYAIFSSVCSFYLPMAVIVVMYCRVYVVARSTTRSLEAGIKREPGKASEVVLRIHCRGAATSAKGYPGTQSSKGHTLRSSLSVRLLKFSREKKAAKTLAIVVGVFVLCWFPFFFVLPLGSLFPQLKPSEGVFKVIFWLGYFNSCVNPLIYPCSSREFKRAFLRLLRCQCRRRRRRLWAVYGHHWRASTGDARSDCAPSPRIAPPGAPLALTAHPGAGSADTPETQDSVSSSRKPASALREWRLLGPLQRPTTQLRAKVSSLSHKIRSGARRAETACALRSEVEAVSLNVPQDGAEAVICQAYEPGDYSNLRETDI
# T1 sequence (P43140 whole entry): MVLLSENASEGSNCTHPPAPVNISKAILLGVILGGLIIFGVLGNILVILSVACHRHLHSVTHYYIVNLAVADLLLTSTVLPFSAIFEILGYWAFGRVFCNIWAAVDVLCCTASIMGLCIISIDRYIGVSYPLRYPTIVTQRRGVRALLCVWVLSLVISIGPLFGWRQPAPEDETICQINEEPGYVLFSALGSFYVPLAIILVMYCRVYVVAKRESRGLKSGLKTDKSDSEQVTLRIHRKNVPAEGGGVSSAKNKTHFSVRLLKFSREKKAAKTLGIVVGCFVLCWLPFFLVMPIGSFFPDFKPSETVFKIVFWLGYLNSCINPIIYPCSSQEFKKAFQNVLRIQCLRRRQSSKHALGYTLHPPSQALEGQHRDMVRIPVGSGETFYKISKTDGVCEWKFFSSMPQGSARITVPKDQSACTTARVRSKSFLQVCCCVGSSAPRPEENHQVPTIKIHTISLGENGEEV
# Procedure, shortened: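 Rat whole brain minus cerebellum and brain stem, membranes at about 20 mg/mL final tissue concentration. [3H]WB-4101 0.22 nM, incubated 15 min. Nonspecific binding defined with (-)-norepinephrine 2 μM. IC50 = concentration giving 50% displacement of specific binding, taken from Hill linearization. Three separate experiments.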
# [8] = system: Rattus norvegicus; experiment: Max. intensity of rotational behavior in rats with a unilateral 6-OHDA-induced lesion of the nigrostriatal dopamine (DA) pathway at dose of 2.5 mg/kg sc.; type: functional; procedure, shortened: as §1
# [9] = system: Rattus norvegicus; experiment: Dopaminergic activity in rats rendered hypokinetic by the bilateral injection of 6-hydroxydopamine (6-OHDA) into the anterolateral hypothalamus at dose of 50 mg/kg sc; Inactive; type: functional, organism-based; parameters: dose 50 mg/kg
# [10] = system: Rattus norvegicus; experiment: Dopaminergic activity in rats rendered hypokinetic by the bilateral injection of 6-hydroxydopamine (6-OHDA) into the anterolateral hypothalamus at dose of 25 mg/kg sc; type: functional; details: route subcutaneous
# [11] = system: Rattus norvegicus; experiment: Max. intensity of rotational behavior in rats with a unilateral 6-OHDA-induced lesion of the nigrostriatal dopamine (DA) pathway at dose of 2.5 mg/kg sc; type: functional; details: route subcutaneous; procedure, shortened: as §1
# [12] = species on record: Rattus norvegicus; experiment: Ability to induce contralateral rotational behavior in rats with a unilateral 6-OHDA-induced lesion of the nigrostriatal dopamine (DA) pathway; type: functional; procedure, shortened: as §1
# [13] = system: Rattus norvegicus; experiment: Dopaminergic activity in rats rendered hypokinetic by the bilateral injection of 6-hydroxydopamine (6-OHDA) into the anterolateral hypothalamus at dose of 50 mg/kg sc; type: functional; details: route subcutaneous
# [14] = system: Rattus norvegicus; experiment: Dopaminergic activity in rats rendered hypokinetic by the bilateral injection of 6-hydroxydopamine (6-OHDA) into the anterolateral hypothalamus at dose of 2.5 mg/kg sc; type: functional; details: route subcutaneous
# [15] = system: Rattus norvegicus; experiment: Dopaminergic activity in rats rendered hypokinetic by the bilateral injection of 6-hydroxydopamine (6-OHDA) into the anterolateral hypothalamus at dose of 25 mg/kg sc; Inactive; type: functional, organism-based; parameters: dose 25 mg/kg
# [16] = system: Rattus norvegicus; experiment: Dopaminergic activity in rats rendered hypokinetic by the bilateral injection of 6-hydroxydopamine (6-OHDA) into the anterolateral hypothalamus at dose of 1.25 mg/kg sc; type: functional; details: route subcutaneous
# [17] = Rattus norvegicus, Serum, ip, read-out: ED50
# [18] = Rattus norvegicus, Serum, po, read-out: ED50
# Sequence of D(2) dopamine receptor (P61169 whole entry): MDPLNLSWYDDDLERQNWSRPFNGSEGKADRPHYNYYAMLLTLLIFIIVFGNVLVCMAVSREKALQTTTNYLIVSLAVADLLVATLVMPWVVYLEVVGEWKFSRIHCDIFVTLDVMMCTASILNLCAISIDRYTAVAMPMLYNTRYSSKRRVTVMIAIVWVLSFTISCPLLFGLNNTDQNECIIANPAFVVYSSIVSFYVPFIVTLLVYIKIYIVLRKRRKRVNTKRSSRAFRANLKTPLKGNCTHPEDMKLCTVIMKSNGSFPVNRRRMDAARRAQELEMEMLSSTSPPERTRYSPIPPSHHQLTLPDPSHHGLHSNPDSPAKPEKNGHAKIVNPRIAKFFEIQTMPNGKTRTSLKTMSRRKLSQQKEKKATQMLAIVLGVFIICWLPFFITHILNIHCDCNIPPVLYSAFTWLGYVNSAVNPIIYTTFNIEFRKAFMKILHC
structure (smiles),measurement,setting,value
COc1ccc(CCN2CCN(c3cccccc3=O)CC2)cc1OC,IC50,[1],0.88 µM
same,Activity,[2],101
COc1ccc([C@H](O)CN2CCN(c3cccccc3=O)CC2)cc1OC [CILADOPA],Activity,[3],320
same,Activity,[4],1770
same,ED50,[5]; [17],0.36 mg/kg
same,ED50,[6]; [18],0.9 mg/kg
same,IC50,[1],2.2 µM
same,IC50,[7],1.09 µM
same,Max intensity,[8],10.7 rotations min-1
O=c1cccccc1N1CCN(CC(O)c2ccccc2)CC1 (centres undefined),Activity,[9],inactive
O=c1cccccc1N1CCN(CCc2ccc(O)c(O)c2)CC1,Activity,[10],98
same,IC50,[1],0.76 µM
COc1ccc(C(O)CN2CCN(c3cccccc3=O)CC2)cc1OC.Cl (centres undefined),ED50,[5]; [17],0.48 mg/kg
same,ED50,[6]; [18],2 mg/kg
same,Max intensity,[11],9.2 rotations min-1
same,IC50,[1],1.5 µM
same,IC50,[7],1.07 µM
same,Activity,[12],823
same,Activity,[2],191
COc1ccc(CCN2CCCN(c3cccccc3=O)CC2)cc1OC,Activity,[9],inactive
COc1ccc(C(O)CN2CCN(c3cccccc3=O)CC2)cc1 (centres undefined),Activity,[13],105
COc1ccc([C@H](O)[C@@H](C)N2CCN(c3cccccc3=O)CC2)cc1OC (stereo in doubt; 17),Activity,[14],20
same,Activity,[4],121
same,ED50,[5],2.2 mg/kg
same,Max intensity,[8]; 2.5 mg/kg,1.1 rotations min-1
O=c1cccccc1N1CCN(CCc2ccc(F)cc2)CC1,Activity,[9],inactive
COc1ccc(CCNCC/N=c2/cccccc2O)cc1OC,Activity,[9],inactive
COc1cc(C(O)CN2CCN(c3cccccc3=O)CC2)cc(OC)c1OC (centres undefined),Activity,[9],inactive
COc1cc(C(O)CN2CCN(c3cccccc3=O)CC2)ccc1O (centres undefined),Activity,[15],inactive
COc1ccc(CC/N=c2/cccccc2O)cc1OC,Activity,[9],inactive
COc1ccc(C(O)CN2CCN(c3ccccc3)CC2)cc1OC (centres undefined),Activity,[9],inactive
COc1ccc([C@H](O)[C@@H](C)N2CCN(c3cccccc3=O)CC2)cc1OC (stereo in doubt; 14),Activity,[14],111
same,Activity,[4],1903
same,ED50,[5],0.2 mg/kg
same,ED50,[6]; [18],0.25 mg/kg
same,IC50,[1],1.05 µM
same,Max intensity,[8]; 2.5 mg/kg,9.5 rotations min-1
COc1ccc([C@@H](O)[C@@H](C)N2CCN(c3cccccc3=O)CC2)cc1OC,IC50,[1],8.55 µM
same,Activity,[2],55
COc1ccc([C@@H](O)CN2CCN(c3cccccc3=O)CC2)cc1OC,Activity,[3],27
same,Activity,[4],140
same,ED50,[5]; [17],2.7 mg/kg
same,IC50,[1],16.6 µM
same,IC50,[7],1.44 µM
same,Max intensity,[8],1.3 rotations min-1
O=c1cccccc1N1CCN(CCc2ccccc2)CC1,Activity,[9],inactive
COc1cccc(C(O)CN2CCN(c3cccccc3=O)CC2)c1 (centres undefined),Activity,[9],inactive
CC(C)C[C@H]1C(=O)N2CCC[C@H]2[C@]2(O)O[C@](NC(=O)[C@@H]3C=C4c5cccc6[nH]c(Br)c(c56)C[C@H]4N(C)C3)(C(C)C)C(=O)N12 [BROMOCRIPTINE],Activity,[4],836
same,ED50,[5]; [17],0.24 mg/kg
same,ED50,[6]; [18],0.6 mg/kg
same,Activity,[2],112
same,Max intensity,[8],4.7 rotations min-1
O=c1cccccc1N1CCN(CC(O)c2ccc(F)cc2)CC1 (centres undefined),Activity,[9],inactive
NCCc1ccc(O)c(O)c1 [DOPAMINE],IC50,[7],90 µM
COc1ccc([C@H](O)[C@@H](C)N2CCN(c3cccccc3=O)CC2)cc1OC (stereo in doubt; 18),Activity,[4],2109
same,ED50,[5],0.04 mg/kg
same,ED50,[6],0.15 mg/kg
same,Max intensity,[8]; 2.5 mg/kg,14.6 rotations min-1
same,Activity,[16],186
